Measurements from publication PMC11729038 (Bioorganic & medicinal chemistry letters, 2024).

Assays:
[1] = Reaction of electrophiles with CoASH, adduct formation monitored by LC-MS; assay type: physicochemical; conditions: for kforward, reaction with CoASH: 25 °C, pH 7.5 phosphate buffer, 2 mM each of CoASH and electrophile, 1 mM TCEP, 5% MeOH, same with and without 1.2 μM AANAT
Summary of the method: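 Uncatalyzed electrophile–CoASH reactions contained 5% MeOH for electrophile dissolution. CoASH adduct formation was followed over time by LC-MS. Rate constants came from global kinetic fitting of product accumulation. Upper and lower bounds were set within a 0.83 relative error threshold.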

[2] = tested on: melatonin receptors; conditions: cited from earlier work
[3] = cited from earlier work
[4] = tested on: sheep AANAT enzyme; conditions: truncated bisubstrate inhibitor versus 2; cited from earlier work
[5] = tested on: human AANAT enzyme; conditions: cited from earlier work
[6] = target: AANAT (Ovis aries, UniProt Q29495); experiment: AANAT enzymatic; assay type: biochemical, Ovis aries (sheep); conditions: for Fold less potent than 1 (AANAT IC50): relative to compound 1; for Inhibition of AANAT at 10 μM test compound concentration: sheep AANAT
Chain of AANAT (Q29495 whole entry): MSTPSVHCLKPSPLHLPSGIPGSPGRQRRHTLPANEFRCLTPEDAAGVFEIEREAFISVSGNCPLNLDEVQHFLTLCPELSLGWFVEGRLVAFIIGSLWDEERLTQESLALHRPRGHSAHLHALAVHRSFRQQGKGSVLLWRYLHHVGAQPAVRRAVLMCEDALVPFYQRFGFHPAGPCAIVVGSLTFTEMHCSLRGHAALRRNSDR

SMILES: O=C(CBr)NCCc1c[nH]c2ccccc12 [Compound 1, bromoacetyltryptamine, reference compound]
- Second order rate constant, reaction with CoASH ([1]; pH 6.8, absence of AANAT): 1.31 M⁻¹ min⁻¹
- Effect of AANAT on rate of reaction with CoASH ([1]; pH 7.5): the same in the presence and absence of AANAT
- Selectivity against melatonin receptors [2]: lack selectivity

SMILES: CC(C)(CO[P@@](=O)(O)O[P@@](=O)(O)OC[C@H]1O[C@@H](n2cnc3c(N)ncnc32)[C@H](O)[C@@H]1OP(=O)(O)O)[C@@H](O)C(=O)NCCC(=O)NCCSCC(=O)NCCc1c[nH]c2ccccc12 [Compound 2]
- Cell permeability [3]: poor cell permeability

SMILES: CC(C)(COP(=O)(O)OP(=O)(O)OC[C@H]1O[C@@H](n2cnc3c(N)ncnc32)[C@H](O)[C@@H]1OP(=O)(O)O)[C@@H](O)C(=O)NCCC(=O)NCCSC(=O)NCCc1c[nH]c2ccccc12 [Compound 3a]
- Fold less potent than 2 (reported) [4]: 4 X

SMILES: O=C(CBr)NCCc1csc2ccc(O)cc12 [Compound 6]
- Selectivity against melatonin receptors [2]: lack selectivity

SMILES: C=CC(=O)NCCc1csc2ccc(OC)cc12 [Compound 7]
- Fold less potent than bromoacetyl analog 5 (reported IC50) [5]: 40 X

SMILES: O=C(CBr)NCc1c[nH]c2ccccc12 [Compound 8]
- Fold less potent than 1 (AANAT IC50) [6]: 6 X

SMILES: O=C(CBr)NCCCc1c[nH]c2ccccc12 [Compound 9]
- Fold less potent than 1 (AANAT IC50) [6]: 6 X

SMILES: C=CC(=O)NCc1c[nH]c2ccccc12 [Compound 10]
- kforward, reaction with CoASH [1]: 0.0156 M⁻¹ min⁻¹
- Reaction rate with CoASH at pH 6.8 relative to pH 7.5 ([1]; pH 6.8, in the presence of enzyme): several times slower than at pH 7.5

SMILES: C=CC(=O)NCCc1c[nH]c2ccccc12 [Compound 11]
- Inhibition of AANAT at 10 μM test compound concentration [6]: inactive
- kforward, reaction with CoASH [1]: 0.00873 M⁻¹ min⁻¹

SMILES: C=CS(=O)(=O)NCc1c[nH]c2ccccc12 [Compound 12]
- Inhibition of AANAT at 10 μM test compound concentration [6]: inactive
- kforward, reaction with CoASH [1]: 0.261 M⁻¹ min⁻¹

SMILES: C=CS(=O)(=O)NCCc1c[nH]c2ccccc12 [Compound 13]
- Inhibition of AANAT at 10 μM test compound concentration [6]: inactive
- kforward, reaction with CoASH [1]: 0.110 M⁻¹ min⁻¹
